Test results reported in ChEMBL document CHEMBL5136984, “Synthesis and antiproliferative activity of 6BrCaQ-TPP conjugates for targeting the mitochondrial heat shock protein TRAP1” (Eur J Med Chem, 2022).
Active and inactive are the calls of the source. No cut-off for these calls is given here.

Assays:
HT-29 [1] = assay: Induction of mitochondrial membrane potential depolarization in human HT-29 cells assessed as reduction in fluorescence intensity at 0.1 to 1 uM measured after 2 to 6 hrs by TMRE staining based analysis relative to control; assay type: functional; design: scale not given: the % may be the effect or the level left; details: dose 0.1-1 µM, time 2-6 hrs
How it was run: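 HT-29 cells (2,500/well) seeded the day before, exposed 2, 3 or 6 h at 0.1, 0.5 and 1 µM. CCCP 50 µM for 20 min served as depolarization control. TMRE added at 200 nM final for 20 min at 37 °C, fluorescence read by microplate, relative to untreated cells. 3–8 replicate wells per condition.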

MDA-MB-231 [2] = assay: Cytotoxicity against human MDA-MB-231 cells assessed as cell growth inhibition incubated for 72 hrs by Celltiter Glo assay; assay type: functional, cell-based; details: for GI50: MDA-MB-231, time 72 hrs; for IC50: MDA-MB-231, 72 h
How it was run: (§1)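 MDA-MB-231 cells exposed for 72 h; survival quantified by CellTiter Glo luminescence. GI50 = 50% growth inhibition; TGI = concentration at which final cell number equals the starting number; LC50 and IC50 also derived from the same curves.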

MDA-MB-231 [3] = assay: Cytotoxicity against human MDA-MB-231 cells assessed as induction of cell death incubated for 72 hrs by Celltiter Glo assay; assay type: functional; details: read-out: LC50 (the source's name)
How it was run: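 MDA-MB-231 cells were exposed to compounds for 72 h, and survival was quantified by CellTiter-Glo luminescence. From the curves, GI50 (50% growth inhibition), TGI (cell number equal to that at start), LC50 (end cell number 50% of start) and IC50 (50% inhibition of cell activity) were derived.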

MDA-MB-231 [4] = assay: Cytotoxicity against human MDA-MB-231 cells assessed as concentration required for complete tumor growth inhibition incubated for 72 hrs by Celltiter Glo assay; assay type: functional; how it was run: as §1
HCT-116 [5] = assay: Cytotoxicity against human HCT-116 cells assessed as induction of cell death incubated for 72 hrs by MTT assay; assay type: functional; details: read-out: LC50 (the source's name)
How it was run: (§2)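 Cells were seeded at 2,500 per well and treated 24 h later for 72 h, with 4 replicates per condition and at least three independent experiments. MTT (5 mg/mL solution) was added for 2 h, then the medium was replaced by DMSO. Absorbance at 570 nm was blank-corrected using cell-free wells containing compound, and untreated cells were set as 100% metabolic activity.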

K562 = assay: Cytotoxicity against human K562 cells assessed as induction of cell death incubated for 72 hrs by MTT assay; assay type: functional; details: read-out: LC50 (the source's name); how it was run: as §2
MDA-MB-231 [6] = assay: Cytotoxicity against human MDA-MB-231 cells assessed as induction of cell death incubated for 72 hrs by MTT assay; assay type: functional; details: read-out: LC50 (the source's name); how it was run: as §2
PC-3 = assay: Cytotoxicity against human PC-3 cells assessed as induction of cell death incubated for 72 hrs by MTS assay; assay type: functional; details: read-out: LC50 (the source's name)
HT-29 [7] = assay: Cytotoxicity against human HT-29 cells assessed as inhibition of cell growth incubated for 72 hrs by MTT assay; assay type: functional, cell-based; details: HT-29, 72 h
How it was run: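 HT-29 cells (McCoy medium, 10% FBS, 2 mM glutamine) seeded at 2,500/well, treated 24 h later for 72 h. MTT (5 mg/mL solution) 2 h, formazan dissolved in DMSO, A570 corrected for cell-free blanks with compound. Untreated wells set as 100%. Quadruplicates, at least three independent experiments.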

HT-29 [8] = assay: Cytotoxicity against human HT-29 cells assessed as dead cells at 0.1 to 2 uM incubated for 72 hrs by trypan blue staining based optical microscopic analysis relative to control; assay type: functional; details: dose 0.1-2 µM
How it was run: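 HT-29 cells were grown in McCoy medium with 10% FBS and 2 mM L-glutamine at 37 °C under 5% CO2, seeded at 30,000 per well and treated 24 h later for 72 h. Cells were PBS-washed, trypsinized, mixed 1:1 with trypan blue, and viable and dead cells were counted by light microscopy. Each condition was run three times.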

HT-29 [9] = assay: Cytotoxicity against human HT-29 cells assessed as reduction in viable cells incubated for 72 hrs by trypan blue staining based optical microscopic analysis relative to control; assay type: functional, cell-based; details: HT-29, 72 h
How it was run: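 HT-29 cells seeded at 30,000/well, treated 24 h later for 72 h. Cells washed with PBS, trypsinized, resuspended in medium and mixed 1:1 with trypan blue. Viable and dead cells counted by optical microscopy on a counting slide. Each condition analysed 3 times.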

HT-29 [10] = assay: Cytotoxicity against human HT-29 cells assessed as cell mortality at 0.1 to 1 uM incubated for 2 to 6 hrs by MTT assay; assay type: toxicity, cell-based; details: ht-29, 1 µM, dose lower 0.1 µM, time lower 2 hrs, dose upper 1 µM, time upper 6 hrs
HCT-116 [11] = assay: Cytotoxicity against human HCT-116 cells assessed as cell viability at 1 uM incubated for 72 hrs by MTT assay relative to control; assay type: functional; details: read-out: Activity
How it was run: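 MTT read-out after 72 h exposure; 2,500 cells/well seeded and treated 24 h later. MTT solution (5 mg/mL) added for 2 h, medium replaced by DMSO, absorbance at 570 nm corrected for cell-free blanks with compound. Untreated cells taken as 100% metabolic activity. Quadruplicate wells, experiment repeated at least three times.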

HT-29 [12] = assay: Downregulation of SDHA protein expression in human HT-29 cells incubated for 24 hrs by Western blot analysis; assay type: functional, cell-based; details: dose 0.1-1 µM, DDE = dose-dependent effect
How it was run: (§3)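 HT-29 cells exposed 24 h at 0.1, 0.5 and 1 µM; RIPA lysates, 30 µg protein on 4–15% stain-free SDS-PAGE, PVDF transfer. Anti-SDH-A (mouse, 1:500) or anti-SDH-B (rabbit, 1:250) overnight at 4 °C, HRP secondary, ECL. Densitometry normalized to stain-free total protein; duplicate blots.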

HT-29 [13] = assay: Downregulation of SDHB protein expression in human HT-29 cells incubated for 24 hrs by Western blot analysis; assay type: functional, cell-based; details: dose 0.1-1 µM, DDE = dose-dependent effect; how it was run: as §3
HT-29 [14] = assay: Downregulation of HSP27 protein expression in human HT-29 cells at 0.1 to 0.5 uM incubated for 24 hrs by Western blot analysis; assay type: functional, cell-based; details: dose 0.1-0.5 µM
How it was run: (§4)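 HT-29 cells treated 24 h, lysed in RIPA with protease inhibitors 30 min on ice. 30 µg protein denatured at 95 °C with β-mercaptoethanol, run on 4–15% stain-free gels, transferred to PVDF. Blocked in 5% milk/TBS-Tween, primary antibody overnight at 4 °C, HRP secondary 1 h, ECL detection. Signals normalized to stain-free total protein. Blots in duplicate.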

HT-29 [15] = assay: Downregulation of HSP70 protein expression in human HT-29 cells at 0.1 to 0.5 uM incubated for 24 hrs by Western blot analysis; assay type: functional, cell-based; details: dose 0.1-0.5 µM; how it was run: as §4
[16] = target: T1, Heat shock factor protein 1 (Homo sapiens) (UniProt Q00613); assay: Induction of HSF-1 degradation in human HT-29 cells at 0.5 uM incubated for 24 hrs by Western blot analysis; assay type: cell-based; how it was run: as §4
T1 sequence (whole entry): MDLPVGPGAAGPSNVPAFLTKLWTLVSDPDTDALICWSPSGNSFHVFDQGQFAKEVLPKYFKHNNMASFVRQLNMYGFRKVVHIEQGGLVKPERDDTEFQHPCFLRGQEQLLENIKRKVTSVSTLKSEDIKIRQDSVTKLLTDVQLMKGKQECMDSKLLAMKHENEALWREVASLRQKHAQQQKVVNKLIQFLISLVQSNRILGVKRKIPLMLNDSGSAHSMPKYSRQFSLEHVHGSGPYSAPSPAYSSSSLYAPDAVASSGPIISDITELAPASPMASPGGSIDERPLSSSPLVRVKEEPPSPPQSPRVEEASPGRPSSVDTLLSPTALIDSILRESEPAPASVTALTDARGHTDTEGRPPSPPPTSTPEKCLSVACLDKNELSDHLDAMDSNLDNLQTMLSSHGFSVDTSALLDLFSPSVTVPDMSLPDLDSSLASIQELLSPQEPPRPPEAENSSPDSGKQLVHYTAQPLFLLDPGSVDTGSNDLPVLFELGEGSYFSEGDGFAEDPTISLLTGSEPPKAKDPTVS

[17] = Drug localization in vesicle of human A549 cells at 2 uM measured after 4 hrs by MitoTracker Deep Red based confocal microscopic analysis; details: a549, 4 h

Row | Structure (SMILES) | GI50 (MDA-MB-231 [2]) | CC50 (MDA-MB-231 [3]) | EC (MDA-MB-231 [4]) | IC50 (MDA-MB-231 [2]) | further results
1 | OCCCCCCCCCC[P+](c1ccccc1)(c1ccccc1)c1ccccc1.[Br-] |  |  |  |  | Activity (HT-29 [1]): <=35%
2 | Cn1c(=O)c(NC(=O)c2ccc(OCCCCCCCCCCCC[P+](c3ccccc3)(c3ccccc3)c3ccccc3)cc2)cc2cc(Br)ccc21.[Br-] | 11000 nM | 17900 nM | 15.2 µM |  | 
3 | Cn1c(=O)c(NC(=O)c2ccc(OCCCC[P+](c3ccccc3)(c3ccccc3)c3ccccc3)cc2)cc2cc(Br)ccc21.[Br-] | 76 nM | 110 nM | 0.091 µM | 82 nM | 
4 | Cn1c(=O)c(NC(=O)c2ccc(OCCCCCCCCCC[P+](c3ccccc3)(c3ccccc3)c3ccccc3)cc2)cc2ccccc21.[Br-] | 26 nM | 310 nM | 0.092 µM | 49 nM | 
5 | Cn1c(=O)c(NC(=O)c2ccc(OCCCCC[P+](c3ccccc3)(c3ccccc3)c3ccccc3)cc2)cc2cc(Br)ccc21.[Br-] | 83 nM | 100 nM | 0.093 µM | 87 nM | 
6 | COc1ccc(C(=O)Nc2cc3cc(Br)ccc3n(C)c2=O)cc1 | 60 nM | 380 nM | 0.16 µM |  | CC50 (HCT-116 [5]): 7000 nM; CC50 (K562): 48000 nM; CC50 (MDA-MB-231 [6]): 2000 nM; Activity (HT-29 [1]): -30%; CC50 (PC-3): 10000 nM; IC50 (HT-29 [7]): > 20000 nM
7 | Cn1c(=O)c(NC(=O)c2ccc(OCCCCCCCCCCBr)cc2)cc2cc(Br)ccc21 |  |  |  | 7000 nM | 
8 | Cn1c(=O)c(NC(=O)c2ccc(OCCCCCCCCCC[P+](c3ccccc3)(c3ccccc3)c3ccccc3)cc2)cc2cc(Br)ccc21.[Br-] | 8 nM | 180 nM | 0.037 µM | 8 nM | CC50 (HCT-116 [5]): 36 nM; CC50 (K562): 107 nM; CC50 (MDA-MB-231 [6]): 180 nM; Activity (HT-29 [1]): <=68%; CC50 (PC-3): 300 nM; IC50 (HT-29 [7]): < 100 nM; Activity (HT-29 [8]): <10%; IC50 (HT-29 [9]): < 100 nM; Activity (HT-29 [10]): Non-Toxic; viability at 1 µM (HCT-116 [11]): 11%; Activity (HT-29 [12]): Dde; Activity (HT-29 [13]): Dde; Activity (HT-29 [14]): Active; Activity (HT-29 [15]): Active; Activity [16]: Active
9 | Cn1c(=O)c(NC(=O)c2ccc(OCCC[P+](c3ccccc3)(c3ccccc3)c3ccccc3)cc2)cc2cc(Br)ccc21.[Br-] | 60 nM | 380 nM | 0.16 µM |  | 
10 | Cn1c(=O)c(NC(=O)c2ccc(OCCCCCCC[P+](c3ccccc3)(c3ccccc3)c3ccccc3)cc2)cc2cc(Br)ccc21.[Br-] | 65 nM | 490 nM | 0.18 µM | 82 nM | 
11 | Cn1c(=O)c(NC(=O)c2ccc(O)cc2)cc2cc(Br)ccc21 | 5790 nM | 17600 nM | 10.97 µM | 7150 nM | 
12 | Cn1c(=O)c(NC(=O)c2ccc(OCCCCCCCCCCOc3ccc(N(c4ccc(/C=C/c5cc[n+](C)cc5)cc4)c4ccc(/C=C/c5cc[n+](C)cc5)cc4)cc3)cc2)cc2cc(Br)ccc21.[I-].[I-] |  |  |  |  | viability at 1 µM (HCT-116 [11]): 95%; Drug uptake [17]: Active
